# Measurements collected from several papers.
# Lines come from different studies, so protocols differ.
# Cell line: HepG2
# Effect on: cell growth or viability
Compound,method,time,IC50 [µM]
Nc1c(C(=O)N2CC(F)(F)C2)sc2ncccc12,,72 h,> 100
C#CCn1c(C(=O)/C=C/c2ccc(F)cc2)nc2ccccc21,LDH,48 h,1.72
Fc1ccc2c(-c3nc(Cc4ccccc4)cs3)nn(Cc3ccc(Cl)cc3Cl)c2c1,,48 h,25.1
COc1cc(NC(=N)CC(O)c2cc3c(F)cc(F)cc3c3cc(C(F)(F)F)ccc23)ccc1Br (centres unmarked),neutral red,24 h,15.3
COc1ccc(-c2cc(C(F)(F)F)c3c(N)c(C(=O)N4CCCC4)sc3n2)cc1,,72 h,> 50
CC1=C(O)C(=O)C=C2C1=CC=C1[C@@]2(C)CC[C@@]2(C)[C@@H]3C[C@](C)(C(=O)O)CC[C@]3(C)CC[C@]12C,CCK-8,24 h,2.53
Nc1c(C(=O)Nc2cccnc2)sc2nc(-c3ccccc3)cc(C(F)(F)F)c12,,72 h,> 100
N=C(CC(O)c1cc2c(F)cc(F)cc2c2cc(C(F)(F)F)ccc12)Nc1ccc(-c2ccc(F)cc2)cc1 (centres unmarked),neutral red,24 h,10.5
CC(C)=CCC[C@](C)(O)[C@H]1CC[C@]2(C)[C@@H]1[C@H](O)C[C@@H]1[C@@]3(C)CC[C@H](O)C(C)(C)[C@@H]3[C@@H](O[C@@H]3O[C@H](CO)[C@@H](O)[C@H](O)[C@H]3O)C[C@]12C,CCK-8,24 h,32
N=C(CC(O)c1cc2c(F)cc(F)cc2c2cc(C(F)(F)F)ccc12)Nc1ccccc1I (centres unmarked),neutral red,24 h,160
CN[C@@H]1C[C@H]2O[C@@](C)([C@@H]1OC)n1c3ccccc3c3c4c(c5c6ccccc6n2c5c31)C(=O)NC4,,,0.0383
